From ChEMBL document CHEMBL5058577, “EUbOPEN Chemogenomics Library 2 (Multiplex)” (2022)

Test system: HEK-293T
Assay: Multiplex assay against HEK293T
Assay type: toxicity, cell-based
Conditions: human
How it was run: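 Phenotypes for tubulin, mitochondrial mass and membrane permeability are expressed as per cents of healthy-nucleus cells. Cells were stained live at seeding with Hoechst33342, BioTracker Green Microtubule Cytoskeleton Dye, MitoTracker Red and Annexin V Alexa Fluor 680, then imaged after compound addition on a CQ1 microscope at 37°C and 5% CO2. Machine-learning gating in CellPathfinder separated Hoechst high-intensity objects from normal cells, divided normal cells by nuclear state (healthy, pyknosed, fragmented) and divided pyknosed cells into mitotic or apoptotic.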

[1] = 12 h, 1 µM, compound concentration 1 uM, replicate 1
[2] = 12 h, 1 µM, compound concentration 1 uM, replicate 2
[3] = 12 h, 10 µM, compound concentration 10 uM, replicate 1
[4] = 12 h, 10 µM, compound concentration 10 uM, replicate 2
[5] = 24 h, 1 µM, compound concentration 1 uM, replicate 1
[6] = 24 h, 1 µM, compound concentration 1 uM, replicate 2
[7] = 24 h, 10 µM, compound concentration 10 uM, replicate 1
[8] = 24 h, 10 µM, compound concentration 10 uM, replicate 2
[9] = 48 h, 1 µM, compound concentration 1 uM, replicate 1
[10] = 48 h, 1 µM, compound concentration 1 uM, replicate 2
[11] = 48 h, 10 µM, compound concentration 10 uM, replicate 1
[12] = 48 h, 10 µM, compound concentration 10 uM, replicate 2

Which results are given for `C[C@H](N)COC(=O)[C@@H](CCCCN)NC(=O)Cc1c(-c2ccc3ccccc3c2)[nH]c2c1ccc1ccccc12`?
Population Apoptotic (%) [1]: 22%; Population Fragmented Nuclei (%) [1]: 6%; Population Healthy Nuclei (%) [1]: 82%; Population Hoechst High Intensity Objects (%) [1]: 8%; Population Membrane Permeable-Phenotype (%) [1]: 0%; Population Mitochondria Different-Phenotype (%) [1]: 37%; Population Mitotic Cells (%) [1]: 77%; Population Normal (%) [1]: 91%; Population Pyknosed Nuclei (%) [1]: 10%; Population Tubulin-Different-Phenotype (%) [1]: 27%; Total Cell Count [1]: 458; Population Apoptotic (%) [2]: 51%; Population Fragmented Nuclei (%) [2]: 8%; Population Healthy Nuclei (%) [2]: 74%; Population Mitochondria Different-Phenotype (%) [2]: 65%; Population Mitotic Cells (%) [2]: 48%; Population Pyknosed Nuclei (%) [2]: 16%; Population Tubulin-Different-Phenotype (%) [2]: 30%; Total Cell Count [2]: 291; Population Apoptotic (%) [3]: 41%; Population Fragmented Nuclei (%) [3]: 7%; Population Healthy Nuclei (%) [3]: 78%; Population Hoechst High Intensity Objects (%) [3]: 11%; Population Membrane Permeable-Phenotype (%) [3]: 0%; Population Mitochondria Different-Phenotype (%) [3]: 60%; Population Mitotic Cells (%) [3]: 58%; Population Normal (%) [3]: 88%; Population Pyknosed Nuclei (%) [3]: 14%; Population Tubulin-Different-Phenotype (%) [3]: 54%; Total Cell Count [3]: 435; Population Apoptotic (%) [4]: 61%; Population Fragmented Nuclei (%) [4]: 5%; Population Hoechst High Intensity Objects (%) [4]: 7%; Population Mitochondria Different-Phenotype (%) [4]: 72%; Population Mitotic Cells (%) [4]: 38%; Population Normal (%) [4]: 93%; Population Pyknosed Nuclei (%) [4]: 16%; Population Tubulin-Different-Phenotype (%) [4]: 50%; Total Cell Count [4]: 343; Population Apoptotic (%) [5]: 25%; Population Fragmented Nuclei (%) [5]: 9%; Population Healthy Nuclei (%) [5]: 77%; Population Hoechst High Intensity Objects (%) [5]: 4%; Population Membrane Permeable-Phenotype (%) [5]: 0%; Population Mitochondria Different-Phenotype (%) [5]: 24%; Population Mitotic Cells (%) [5]: 75%; Population Normal (%) [5]: 95%; Population Pyknosed Nuclei (%) [5]: 12%; Population Tubulin-Different-Phenotype (%) [5]: 19%; Total Cell Count [5]: 638; Population Apoptotic (%) [6]: 54%; Population Fragmented Nuclei (%) [6]: 7%; Population Healthy Nuclei (%) [6]: 80%; Population Hoechst High Intensity Objects (%) [6]: 7%; Population Membrane Permeable-Phenotype (%) [6]: 1%; Population Mitochondria Different-Phenotype (%) [6]: 47%; Population Mitotic Cells (%) [6]: 45%; Population Normal (%) [6]: 92%; Population Tubulin-Different-Phenotype (%) [6]: 25%; Total Cell Count [6]: 352; Population Apoptotic (%) [7]: 41%; Population Fragmented Nuclei (%) [7]: 6%; Population Healthy Nuclei (%) [7]: 78%; Population Hoechst High Intensity Objects (%) [7]: 6%; Population Membrane Permeable-Phenotype (%) [7]: 0%; Population Mitochondria Different-Phenotype (%) [7]: 57%; Population Mitotic Cells (%) [7]: 58%; Population Normal (%) [7]: 93%; Population Pyknosed Nuclei (%) [7]: 14%; Population Tubulin-Different-Phenotype (%) [7]: 45%; Total Cell Count [7]: 539; Population Apoptotic (%) [8]: 48%; Population Fragmented Nuclei (%) [8]: 9%; Population Healthy Nuclei (%) [8]: 80%; Population Hoechst High Intensity Objects (%) [8]: 7%; Population Mitochondria Different-Phenotype (%) [8]: 54%; Population Mitotic Cells (%) [8]: 51%; Population Normal (%) [8]: 92%; Population Pyknosed Nuclei (%) [8]: 10%; Population Tubulin-Different-Phenotype (%) [8]: 42%; Total Cell Count [8]: 439; Population Apoptotic (%) [9]: 15%; Population Fragmented Nuclei (%) [9]: 13%; Population Healthy Nuclei (%) [9]: 78%; Population Hoechst High Intensity Objects (%) [9]: 4%; Population Membrane Permeable-Phenotype (%) [9]: 2%; Population Mitochondria Different-Phenotype (%) [9]: 16%; Population Mitotic Cells (%) [9]: 84%; Population Normal (%) [9]: 95%; Population Pyknosed Nuclei (%) [9]: 7%; Population Tubulin-Different-Phenotype (%) [9]: 13%; Total Cell Count [9]: 963; Population Apoptotic (%) [10]: 37%; Population Fragmented Nuclei (%) [10]: 11%; Population Healthy Nuclei (%) [10]: 79%; Population Membrane Permeable-Phenotype (%) [10]: 0%; Population Mitochondria Different-Phenotype (%) [10]: 29%; Population Mitotic Cells (%) [10]: 62%; Population Pyknosed Nuclei (%) [10]: 9%; Population Tubulin-Different-Phenotype (%) [10]: 17%; Total Cell Count [10]: 540; Population Apoptotic (%) [11]: 27%; Population Fragmented Nuclei (%) [11]: 13%; Population Healthy Nuclei (%) [11]: 78%; Population Hoechst High Intensity Objects (%) [11]: 6%; Population Membrane Permeable-Phenotype (%) [11]: 0%; Population Mitochondria Different-Phenotype (%) [11]: 44%; Population Mitotic Cells (%) [11]: 72%; Population Normal (%) [11]: 93%; Population Pyknosed Nuclei (%) [11]: 7%; Population Tubulin-Different-Phenotype (%) [11]: 33%; Total Cell Count [11]: 781; Population Apoptotic (%) [12]: 32%; Population Fragmented Nuclei (%) [12]: 14%; Population Healthy Nuclei (%) [12]: 79%; Population Hoechst High Intensity Objects (%) [12]: 4%; Population Mitochondria Different-Phenotype (%) [12]: 43%; Population Mitotic Cells (%) [12]: 67%; Population Normal (%) [12]: 95%; Population Pyknosed Nuclei (%) [12]: 6%; Population Tubulin-Different-Phenotype (%) [12]: 35%; Total Cell Count [12]: 681
